Source: ChEMBL document CHEMBL4118104, “Design, Synthesis, and Evaluation of Orally Bioavailable Quinoline-Indole Derivatives as Innovative Multitarget-Directed Ligands: Promotion of Cell Proliferation in the Adult Murine Hippocampus for the Treatment of Alzheimer's Disease” (J Med Chem, 2018)

Experiments:
Mus musculus [1] = assay: Toxicity in C57BL/6 mouse assessed as mortality at 677 to 2000 mg/kg, ig measured continuously during first 4 hrs, intermittently for following 24 hrs and occasionally thereafter for 14 consecutive days; format: organism-based; conditions: in vivo, po
Procedure, shortened: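 Adult C57BL/6 mice, 12 weeks old, given single intragastric doses of 0, 677, 1333 or 2000 mg/kg (n = 6 per dose, 3 male and 3 female). Abnormal behaviour and deaths observed continuously for the first 4 h, intermittently over the next 24 h, then occasionally for 14 days to catch delayed effects.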

Mus musculus [2] = assay: Toxicity in C57BL/6 mouse assessed as effect on water intake at 677 to 2000 mg/kg, ig measured continuously during first 4 hrs, intermittently for following 24 hrs and occasionally thereafter for 14 consecutive days; format: organism-based; conditions: in vivo, po
Mus musculus [3] = assay: Toxicity in C57BL/6 mouse assessed as effect on food intake at 677 to 2000 mg/kg, ig measured continuously during first 4 hrs, intermittently for following 24 hrs and occasionally thereafter for 14 consecutive days; format: organism-based; conditions: in vivo, po
Mus musculus [4] = assay: Toxicity in C57BL/6 mouse assessed as effect on body weight at 677 to 2000 mg/kg, ig measured continuously during first 4 hrs, intermittently for following 24 hrs and occasionally thereafter for 14 consecutive days; format: organism-based; conditions: in vivo, po
Mus musculus [5] = assay: Toxicity in C57BL/6 mouse assessed as macroscopic abnormalities of intestine at 677 to 2000 mg/kg, ig after 14 consecutive days; format: organism-based; conditions: in vivo, po
Mus musculus [6] = assay: Toxicity in C57BL/6 mouse assessed as histological abnormalities of heart at 2000 mg/kg, ig after 14 consecutive days by hematoxylin/eosin dye-based microscopic analysis; format: organism-based; conditions: in vivo, po
Procedure, shortened: (§1)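 Adult C57BL/6 mice, 12 weeks old, single intragastric doses of 0, 677, 1333 or 2000 mg/kg (n = 6 per dose, 3 male/3 female); behaviour and mortality observed over 14 days; liver, heart, lung and brain examined by HE staining at 2000 mg/kg.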

Mus musculus [7] = assay: Toxicity in C57BL/6 mouse assessed as histological abnormalities of brain at 2000 mg/kg, ig after 14 consecutive days by hematoxylin/eosin dye-based microscopic analysis; format: organism-based; conditions: in vivo, po, 336 h; procedure, shortened: as §1
Mus musculus [8] = assay: Toxicity in C57BL/6 mouse assessed as macroscopic abnormalities of kidney at 677 to 2000 mg/kg, ig after 14 consecutive days; format: organism-based; conditions: in vivo, po
Mus musculus [9] = assay: Induction of cell proliferation in C57BL/6 mouse hippocampal neurons in DG region assessed as BrdU-incorporation at 0.5 uL/hr, icv for 7 days by immunohistochemical analysis (reference value: 7.8%); format: functional
Mus musculus [10] = assay: Induction of cell proliferation in C57BL/6 mouse hippocampal neurons in CA1 region assessed as BrdU-incorporation at 0.5 uL/hr, icv for 7 days by immunohistochemical analysis (reference value: 3.2%); format: functional
Mus musculus [11] = assay: Induction of cell proliferation in C57BL/6 mouse hippocampal neurons in CA2 region assessed as BrdU-incorporation at 0.5 uL/hr, icv for 7 days by immunohistochemical analysis (reference value: 2.4%); format: functional
Mus musculus [12] = assay: Induction of cell proliferation in C57BL/6 mouse hippocampal neurons in CA1 region assessed as BrdU-incorporation at 30 mg/kg, po administered via gavage for 7 days by immunohistochemical analysis (reference value: 2.3%); format: functional
Procedure, shortened: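 C57BL/6 mice, 12 weeks old, n = 6, individually housed beforehand without wheels. Compound gavaged 30 mg/kg/day for 7 days with daily IP BrdU 50 mg/kg; BrdU+ cells counted by immunohistochemistry per hippocampal volume; two-way ANOVA.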

Mus musculus [13] = assay: Toxicity in double APP/PS1 transgenic Alzheimer's disease mouse model assessed as emesis-like behavior at 30 mg/kg/day, po for 80 days; format: organism-based; conditions: in vivo, 1920 h
Procedure, shortened: (§2)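 APP/PS1 double-transgenic mice, six months old, dosed by intragastric infusion at 30 mg/kg/day in 0.5% CMC-Na for 80 consecutive days (n = 10). Vehicle mice and wild-type C57BL/6 mice received blank 0.5% CMC-Na. Body weight tracked daily; diarrhoea, emesis-like behaviour and mortality monitored. At sacrifice, brain, subcutaneous layer, stomach, intestines, heart, lung, liver, spleen, kidneys and other organs examined for expansion or carcinogenicity.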

Mus musculus [14] = assay: Toxicity in double APP/PS1 transgenic Alzheimer's disease mouse model assessed as increase in mortality at 30 mg/kg/day, po for 80 days; format: organism-based; conditions: in vivo, 1920 h; procedure, shortened: as §2
Mus musculus [15] = assay: Toxicity in double APP/PS1 transgenic Alzheimer's disease mouse model assessed as swimming speed at 30 mg/kg/day, po for 80 days by Morris water maze test (reference value: 17.8 +/- 2.5 cm/sec); format: organism-based; conditions: in vivo, 1920 h
Mus musculus [16] = assay: Cognition enhancement activity in double APP/PS1 transgenic Alzheimer's disease mouse model assessed as time spent in virtual platform at 30 mg/kg/day, po for 80 days by Morris water maze test (reference value: 1.9 +/- 0.2 sec); format: functional
Procedure, shortened: (§3)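 APP/PS1 mice, six months old, gavaged 30 mg/kg/day in 0.5% CMC-Na for 80 days. Probe trial was a single 90 s free swim with the platform absent; effective region is twice the platform diameter. n = 10, mean ± SD, two-way ANOVA.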

Mus musculus [17] = assay: Cognition enhancement activity in double APP/PS1 transgenic Alzheimer's disease mouse model assessed as time spent in effective region at 30 mg/kg/day, po for 80 days by Morris water maze test (reference value: 9.0 +/- 3.8 sec); format: functional; procedure, shortened: as §3
Mus musculus [18] = assay: Cognition enhancement activity in double APP/PS1 transgenic Alzheimer's disease mouse model assessed as time spent in correct quadrant at 30 mg/kg/day, po for 80 days by Morris water maze test (reference value: 20.6 +/- 4.4 sec); format: functional; procedure, shortened: as §3
Mus musculus [19] = assay: Cognition enhancement activity in double APP/PS1 transgenic Alzheimer's disease mouse model assessed as swimming path length in virtual platform at 30 mg/kg/day, po for 80 days by Morris water maze test (reference value: 9.1 +/- 2.8 cm); format: functional; procedure, shortened: as §3
Mus musculus [20] = assay: Cognition enhancement activity in double APP/PS1 transgenic Alzheimer's disease mouse model assessed as swimming path length in effective region at 30 mg/kg/day, po for 80 days by Morris water maze test (reference value: 44.2 +/- 4.9 cm); format: functional; procedure, shortened: as §3
Mus musculus [21] = assay: Toxicity in double APP/PS1 transgenic Alzheimer's disease mouse model assessed as brain expansion at 30 mg/kg/day, po for 80 days; format: organism-based; conditions: in vivo, 1920 h; procedure, shortened: as §2
Mus musculus [22] = assay: Toxicity in double APP/PS1 transgenic Alzheimer's disease mouse model assessed as carcinogenicity in subcutaneous layer at 30 mg/kg/day, po for 80 days; format: organism-based; conditions: in vivo, 1920 h; procedure, shortened: as §2
Mus musculus [23] = assay: Toxicity in double APP/PS1 transgenic Alzheimer's disease mouse model assessed as carcinogenicity in stomach at 30 mg/kg/day, po for 80 days; format: organism-based; conditions: in vivo, 1920 h; procedure, shortened: as §2
Mus musculus [24] = assay: Toxicity in double APP/PS1 transgenic Alzheimer's disease mouse model assessed as carcinogenicity in lung at 30 mg/kg/day, po for 80 days; format: organism-based; conditions: in vivo, 1920 h; procedure, shortened: as §2
Mus musculus [25] = assay: Toxicity in double APP/PS1 transgenic Alzheimer's disease mouse model assessed as carcinogenicity in spleen at 30 mg/kg/day, po for 80 days; format: organism-based; conditions: in vivo, 1920 h; procedure, shortened: as §2
Mus musculus [26] = assay: Toxicity in C57BL/6 mouse assessed as macroscopic abnormalities of lung at 677 to 2000 mg/kg, ig after 14 consecutive days; format: organism-based; conditions: in vivo, po, 336 h

SMILES | Activity (Mus musculus [1]) | Activity (Mus musculus [2]) | Activity (Mus musculus [3]) | Activity (Mus musculus [4]) | Activity (Mus musculus [5]) | Activity (Mus musculus [6]) | Activity (Mus musculus [7]) | Activity (Mus musculus [8]) | Activity (Mus musculus [9]) [%] | Activity (Mus musculus [10]) [%] | Activity (Mus musculus [11]) [%] | Activity (Mus musculus [12]) [%] | Activity (Mus musculus [13]) | Activity (Mus musculus [14]) | Activity (Mus musculus [15]) [cm/s] | Time (Mus musculus [16]) [s] | Time (Mus musculus [17]) [s] | Time (Mus musculus [18]) [s] | Activity (Mus musculus [19]) [cm] | Activity (Mus musculus [20]) [cm] | other results
Cl.Oc1c(Cl)cc(Cl)c2ccc(-c3cc4cc5c(cc4[nH]3)OCO5)nc12 | Non-Toxic | Non-Toxic | Non-Toxic | Non-Toxic | Non-Toxic | Non-Toxic | Non-Toxic | Non-Toxic | 31.2 | 49.8 | 38 | 14.6 | Non-Toxic | Non-Toxic | 19 | 2.6 | 16.7 | 24 | 15 | 65.5 | Activity (Mus musculus [21]): Non-Toxic; Activity (Mus musculus [22]): Non-Toxic; Activity (Mus musculus [23]): Non-Toxic; Activity (Mus musculus [24]): Non-Toxic; Activity (Mus musculus [25]): Non-Toxic; Activity (Mus musculus [26]): Non-Toxic
Cl.Oc1ccc2[nH]c(-c3ccc4c(Cl)cc(Cl)c(O)c4n3)cc2c1 | Non-Toxic | Non-Toxic | Non-Toxic | Non-Toxic | Non-Toxic | Non-Toxic | Non-Toxic | Non-Toxic | 41.3 | 50.1 | 39.6 | 21.1 | Non-Toxic | Non-Toxic | 18.9 | 3.2 | 18 | 27.4 | 22.1 | 71.3 | Activity (Mus musculus [21]): Non-Toxic; Activity (Mus musculus [22]): Non-Toxic; Activity (Mus musculus [23]): Non-Toxic; Activity (Mus musculus [24]): Non-Toxic; Activity (Mus musculus [25]): Non-Toxic; Activity (Mus musculus [26]): Non-Toxic
